Active and inactive are the calls of the source. The calls are words filed in the database; no cut-off is given here.
What was measured:
Bacillus cereus [1] = test: Antimicrobial activity against Bacillus cereus 702 Roma after 18 hrs by agar-well diffusion assay; format: functional
Outline: (§1)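 Organisms suspended in Mueller Hinton broth, diluted to about 10⁶ cfu/mL, and flood-inoculated onto Mueller Hinton agar, then dried. Samples dissolved in DMSO were added to 5 mm wells cut in the agar. Plates were incubated 18 h at 35 °C, and inhibition zones were measured. Ampicillin was the standard drug, with a DMSO solvent control.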

[2] = system: Yersinia pseudotuberculosis; test: Antimicrobial activity against Yersinia pseudotuberculosis ATCC 911 after 18 hrs by agar-well diffusion assay; format: functional
Outline: (§2)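 Bacteria were suspended in Mueller Hinton broth at about 10⁶ cfu/mL and flood-inoculated onto Mueller Hinton agar, then dried. Samples in DMSO went into 5-mm cork-bored wells. Plates were incubated 18 h at 35 °C and the zone of inhibition was read. Ampicillin was the standard, with a DMSO solvent control.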

Escherichia coli [3] = test: Antimicrobial activity against Escherichia […] after 18 hrs by agar-well diffusion assay; format: functional; outline: as §1
Candida tropicalis [4] = test: Antimicrobial activity against Candida tropicalis ATCC 13803 after 18 hrs by agar-well diffusion assay; format: functional
Outline: (§3)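 Yeast suspended in Mueller Hinton broth at about 10⁶ cfu/mL and flood-inoculated onto Sabouraud dextrose agar, then dried. Samples dissolved in DMSO were placed in 5 mm wells bored in the agar. After 18 h at 35 °C, the zone of inhibition was measured. Fluconazole was the standard drug, with a DMSO solvent control.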

Enterococcus faecalis [5] = test: Antimicrobial activity against Enterococcus faecalis ATCC 29212 after 18 hrs by agar-well diffusion assay; format: functional; outline: as §1
Candida albicans [6] = test: Antimicrobial activity against Candida albicans ATCC 60193 after 18 hrs by agar-well diffusion assay; format: functional; outline: as §3
Staphylococcus aureus [7] = test: Antimicrobial activity against Staphylococcus aureus ATCC […] after 18 hrs by agar-well diffusion assay; format: functional, ATCC 25923; outline: as §1
Pseudomonas aeruginosa [8] = test: Antimicrobial activity against Pseudomonas aeruginosa ATCC 27853 after 18 hrs by agar-well diffusion assay; format: functional; outline: as §1
Escherichia coli [9] = test: Antimicrobial activity against Escherichia […] at 10 ug after 18 hrs by agar-well diffusion assay; format: functional; conditions: read-out: IZ; outline: as §2
[10] = system: Yersinia pseudotuberculosis; test: Antimicrobial activity against Yersinia pseudotuberculosis ATCC 911 at 10 ug after 18 hrs by agar-well diffusion assay; format: functional; conditions: ATCC 911, 18 h, read-out: IZ; outline: as §2
Bacillus cereus [11] = test: Antimicrobial activity against Bacillus cereus 702 Roma at 10 ug after 18 hrs by agar-well diffusion assay; format: functional; conditions: read-out: IZ; outline: as §1
Staphylococcus aureus [12] = test: Antimicrobial activity against Staphylococcus aureus ATCC […] at 10 ug after 18 hrs by agar-well diffusion assay; format: functional; conditions: ATCC 25923, 18 h, read-out: IZ; outline: as §1
Candida albicans [13] = test: Antimicrobial activity against Candida albicans ATCC 60193 at 5 ug after 18 hrs by agar-well diffusion assay; format: functional
Outline: (§4)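 Yeasts were suspended in Mueller Hinton broth at about 10⁶ cfu/mL and flood-inoculated onto Sabouraud dextrose agar, then dried. Samples in DMSO went into 5-mm wells. Plates were incubated 18 h at 35 °C and inhibition zones were measured. Fluconazole was the standard, with a DMSO solvent control.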

Pseudomonas aeruginosa [14] = test: Antimicrobial activity against Pseudomonas aeruginosa ATCC 27853 at 10 ug after 18 hrs by agar-well diffusion assay; format: functional; conditions: ATCC 27853, 18 h, read-out: IZ; outline: as §1
Enterococcus faecalis [15] = test: Antimicrobial activity against Enterococcus faecalis ATCC 29212 at 10 ug after 18 hrs by agar-well diffusion assay; format: functional; conditions: ATCC 29212, 18 h, read-out: IZ; outline: as §1
Candida tropicalis [16] = test: Antimicrobial activity against Candida tropicalis ATCC 13803 at 5 ug after 18 hrs by agar-well diffusion assay; format: functional; outline: as §4

Structure (SMILES) | inhibition zone (IZ) (Bacillus cereus [1]) | inhibition zone (IZ) [2] | inhibition zone (IZ) (Escherichia coli [3]) | inhibition zone (IZ) (Candida tropicalis [4]) | inhibition zone (IZ) (Enterococcus faecalis [5]) | inhibition zone (IZ) (Candida albicans [6]) | inhibition zone (IZ) (Staphylococcus aureus [7]) [mm] | inhibition zone (IZ) (Pseudomonas aeruginosa [8]) | inhibition zone (IZ) (Staphylococcus aureus [7]; ATCC 25923) | zone of inhibition at 10 µg/disc (Escherichia coli [9]) [mm] | zone of inhibition at 10 µg/disc [10] [mm] | zone of inhibition at 10 µg/disc (Bacillus cereus [11]) [mm] | zone of inhibition at 10 µg/disc (Staphylococcus aureus [12]) [mm] | inhibition zone (IZ) (Candida albicans [13]) | zone of inhibition at 10 µg/disc (Pseudomonas aeruginosa [14]) [mm] | zone of inhibition at 10 µg/disc (Enterococcus faecalis [15]) [mm] | inhibition zone (IZ) (Candida tropicalis [16])
Cc1ccc(-c2nn(CC(=O)NNC(=S)Nc3ccccc3)c(=O)n2N)cc1 | inactive | inactive | inactive | inactive | inactive | inactive | 6 | inactive |  |  |  |  |  |  |  |  | 
Cc1ccc(-c2nn(Cc3nnc(S)n3-c3ccccc3)c(=O)n2N)cc1 | 20 mm | 22 mm | 25 mm | inactive | 20 mm | inactive | 24 | 30 mm |  |  |  |  |  |  |  |  | 
COc1ccc(NC(=S)NNC(=O)Cn2nc(-c3ccc(C)cc3)n(N)c2=O)cc1 | 22 mm | 25 mm | 24 mm | inactive | 28 mm | inactive | 28 | 35 mm |  |  |  |  |  |  |  |  | 
Cc1ccc(-c2nn(Cc3nnc(Nc4ccc(F)cc4)s3)c(=O)n2N)cc1 | inactive | inactive | inactive | inactive | inactive | inactive |  | inactive | inactive |  |  |  |  |  |  |  | 
COc1ccc(-n2c(S)nnc2Cn2nc(-c3ccc(C)cc3)n(N)c2=O)cc1 | 25 mm | 22 mm | 28 mm | inactive | 25 mm | inactive | 30 | 30 mm |  |  |  |  |  |  |  |  | 
CC1(C)S[C@@H]2[C@H](NC(=O)[C@H](N)c3ccccc3)C(=O)N2[C@H]1C(=O)O [AMPICILLIN] |  |  |  |  |  |  |  |  |  | 10 | 18 | 15 | 35 | inactive | 18 | 10 | inactive
COc1ccc(/C=N/n2c(-c3ccc(C)cc3)nn(Cc3nnc(S)n3-c3ccc(F)cc3)c2=O)cc1 | 22 mm | 30 mm | 30 mm | inactive | 24 mm | inactive | 26 | 35 mm |  |  |  |  |  |  |  |  | 
Cc1ccc(-c2nn(Cc3nnc(Nc4ccccc4)s3)c(=O)n2N)cc1 | inactive | inactive | inactive | inactive | inactive | inactive |  | inactive | inactive |  |  |  |  |  |  |  | 
Cc1ccc(-c2nn(CC(=O)NNC(=S)Nc3ccc(F)cc3)c(=O)n2N)cc1 | 22 mm | 28 mm | 34 mm | inactive | 30 mm | inactive | 30 | 35 mm |  |  |  |  |  |  |  |  | 
Cc1ccc(-c2nn(Cc3nnc(S)n3-c3ccc(F)cc3)c(=O)n2N)cc1 | 25 mm | 26 mm | 30 mm | inactive | 30 mm | inactive | 26 | 35 mm |  |  |  |  |  |  |  |  | 
Cc1ccc(-c2nn(Cc3nn(CN4CCN(C)CC4)c(=S)n3-c3ccccc3)c(=O)n2N)cc1 | inactive | inactive | inactive | inactive | inactive | inactive |  | inactive | inactive |  |  |  |  |  |  |  | 

Reference: ChEMBL document CHEMBL1152494, “Synthesis of some new 1,3,4-thiadiazol-2-ylmethyl-1,2,4-triazole derivatives and investigation of their antimicrobial activities” (2009)
